Compounds with a hit are over-represented: about 2.2% of the library has one in this group of screens.
V-ATPase pH: yeast V-ATPase proton transport regulation by pHLuorin | S. cerevisiae, pHLuorin cytosolic pH fluorescence | response, % at 10 µM | 0.37% of 350,000 active; in the data active means response mostly above about 7.3%, no sharp cut-off; inactive means mostly below about 5.4%; further: actives read high
Exocytosis inh: lytic granule exocytosis inhibition. TALL-104 LAMP-1 surface exposure, flow cytometry; cells stimulated with thapsigargin and PMA. inhibition, % at 10 µM. 0.66% of 360,000 active. AID 651702;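 active means inhibition above about 55%, limit read from the data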
ARFGAP1 inhibitor: inhibitors of rat ARFGAP1 | 0.26% of 360,000 active | Arfgap1-stimulated ARF1 GTP hydrolysis, GDP FP detection | inhibition, % at 16.5 µM | AID 651572;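 active means inhibition above a per-plate limit, mean inhibition of low control wells plus 3 SD, cut at about 25% in these data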
Target sequence (Q62848 1-136 limits assumed): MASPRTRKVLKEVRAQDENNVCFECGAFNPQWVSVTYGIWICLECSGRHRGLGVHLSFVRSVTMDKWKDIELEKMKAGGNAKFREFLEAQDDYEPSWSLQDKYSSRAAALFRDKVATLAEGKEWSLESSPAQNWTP
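Material: rat Arfgap1 GAP domain (His6, aa 1-136), purified enzyme. Also added: human ARF1(Δ1-17)-GTP substrate. Compound dosing: 16.5 µM single point, 1.26% DMSO. Timing: enzyme reaction 120 min at 25 °C after 20 min preincubation. Signal: GDP detection by fluorescence polarization. Read-out basis: percent inhibition of GAP-stimulated GDP formation, scaled between DMSO and no-Arfgap1 medians.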
ASAP1 inh: blocks human ASAP1-stimulated Arf1 GTP hydrolysis. Q9ULH1. GDP FP detection. inhibition, % at 16.5 µM. 0.19% of 360,000 active. AID 624377; in the data active means inhibition above about 25%
Target sequence (Q9ULH1 325-724 limits assumed): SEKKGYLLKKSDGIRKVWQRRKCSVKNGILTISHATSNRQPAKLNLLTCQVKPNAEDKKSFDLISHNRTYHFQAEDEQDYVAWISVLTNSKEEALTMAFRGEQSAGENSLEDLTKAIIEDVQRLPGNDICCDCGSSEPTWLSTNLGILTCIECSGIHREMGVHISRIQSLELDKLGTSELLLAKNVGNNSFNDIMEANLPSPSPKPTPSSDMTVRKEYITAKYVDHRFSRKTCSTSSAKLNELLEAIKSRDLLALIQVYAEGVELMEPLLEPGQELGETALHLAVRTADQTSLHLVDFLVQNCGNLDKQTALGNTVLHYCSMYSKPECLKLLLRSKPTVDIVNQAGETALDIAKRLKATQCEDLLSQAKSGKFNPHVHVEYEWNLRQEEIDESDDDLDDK
NRP1-CendR mod: alters CendR peptide binding to human NRP-1 | FAM-RPARPAR peptide binding to NRP-1, fluorescence polarization | inhibition, % at 25 µM | 0.85% of 360,000 active | AID 602438;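 active means inhibition or corrected inhibition above about 18%, plus a signal ratio from 0.5 to 1.5, limit read from the data, passing the limit was not always enough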
A number is an active result; . = inactive; / = not tested or not shown.

SMILES | V-ATPase pH | Exocytosis inh | ARFGAP1 inhibitor | ASAP1 inh | NRP1-CendR mod
CCOC(=O)C(=N/O)/C(C)=N/NC(=O)C(=O)Nc1cc(Cl)ccc1Cl | . | 78 | . | . | .
Cc1nc(-c2ccccc2)sc1C(=O)CSc1ccc(F)cc1 | . | . | . | . | .
O=C(c1ccccc1)C(CCC(CN1CCOCC1)C(=O)c1ccccc1)CN1CCOCC1 (configuration not stated) | . | 76 | . | . | .
COC(=O)C1=C(N)Oc2cc(C)n(Cc3cccnc3)c(=O)c2C1c1ccccc1OC (configuration not stated) | . | . | . | . | .
CCN1CCN(CCCNC(=O)c2ccc3c(c2)NC(=O)/C(=C\c2cccc(C)c2)S3)CC1 | . | . | . | . | .
CCCc1cc(=O)n2[nH]c(-c3ccco3)nc2n1 | 16 | . | . | . | .
COc1cccc(-c2nc(NC(C)C)c3ccccc3n2)c1O | . | . | . | . | .
FC(F)(F)c1ccc(-c2csc(-c3ccno3)n2)cc1 | . | . | . | . | .
Cc1ccccc1NC(=O)c1cc2ccccc2o1 | 14 | . | . | . | .
CSc1nccc(Nc2ccccc2)c1C#N | . | . | . | . | .
O=C(CSc1nnc(C2CC2)n1-c1ccccc1)N1CCNC1=O | . | . | . | . | 20
COc1ccccc1NS(=O)(=O)c1cc(N/C(=N\S(=O)(=O)c2ccccc2)c2ccc(F)cc2)ccc1Cl | . | . | . | . | 33.6
Cc1ccc(Cl)c(NC(=O)CSc2cccc[n+]2[O-])c1Cl | . | . | . | . | 28
Cc1ccc(C(=O)N2CCN(C34CC5CC(CC(C5)C3)C4)CC2)o1 | . | . | . | . | 24.8
Cc1ccc(C(=O)OC(C)C(=O)NC2CCCCC2C)cc1S(=O)(=O)N1CCCCC1 (configuration not stated) | . | . | . | . | .
CCOc1c2ccc(C(=O)NCCc3cccs3)cc2nn1CC | . | . | . | . | 24.8
Cc1cc(C)c(OC2(c3ccccc3)OC(=O)c3ccccc32)c(C)c1 (configuration not stated) | 19 | . | . | . | .
CCOCCCNC(=O)C(NC(=O)CNC(C)=O)c1ccc(Cl)cc1 (configuration not stated) | . | . | . | . | 24
COc1cccc(NC(=O)C(C)N2C(=O)c3ccccc3C2=O)c1 (configuration not stated) | . | . | . | . | .
CCN(CC)CCn1c(NCc2ccco2)nc2ccccc21 | . | . | . | . | .
O=C(CSc1nc2ccccc2n1Cc1ccccc1Cl)N/N=C/c1ccccc1C(=O)O | . | . | . | . | 40
CCOC(=O)C(CNc1ccc(OCc2ccccc2)cc1)NC(=O)c1ccccc1 (configuration not stated) | / | / | . | . | /
Cc1noc(C)c1S(=O)(=O)N(C)C[C@H]1Oc2c(NC(=O)Nc3ccc(C(F)(F)F)cc3)cccc2C(=O)N([C@H](C)CO)C[C@@H]1C | . | . | . | . | .
COC(=O)/C=C/c1cccc([C@H]2[C@@H]3C=CC[C@@H](C)[C@@H]3C(=O)N2Cc2ccccc2)c1 | . | . | . | . | .
CCN(CC)C(=O)CSc1nc2ccccc2c(=O)[nH]1 | . | . | . | . | .
SMILES | V-ATPase pH | Exocytosis inh | ARFGAP1 inhibitor | ASAP1 inh | NRP1-CendR mod
COC(=O)c1ccc(/C=C2\SC(=S)N(CCCC(=O)NCCCN3CCOCC3)C2=O)cc1 | . | 78 | . | . | .
CCCCCN1CC(O)=C(c2nc3ccccc3[nH]2)C1=N | . | . | . | . | .
COc1ccc(Cl)cc1NC(=O)c1cccc(-n2cnnn2)c1 | . | . | . | . | 22
CCCOc1ccc(/C(O)=C2/C(=O)C(=O)N(CCCOC)C2c2cccnc2)cc1 (configuration not stated) | . | . | . | . | 27.7
Nc1[nH]c(C(=O)c2ccccc2)c(-c2ccccc2C(F)(F)F)c1C(=O)c1c[nH]c2ccccc12 | / | / | . | . | /
CCCCC1=CC2=CC(=O)C(C)(OC(=O)CC)C(=O)C2=CN1c1cccc(C#N)c1 (configuration not stated) | . | . | . | . | .
COc1ccc(CC(=O)Nc2cccc(-c3nnc(-c4ccc(C)cc4)o3)c2)cc1OC | . | 88 | . | . | .
CNC(=S)N/N=C/c1c2ccccc2c(Cl)c2ccccc12 | . | 56.5 | . | . | .
CC(C)(C)c1cc(=O)n(-c2ccccc2)[nH]1 | . | . | 29 | . | .
CS(=O)(=O)c1nc(-c2ccccc2)cc(C(F)(F)F)n1 | . | 74.4 | . | . | .
Cc1ccc2oc(-c3cccc(N)c3)nc2c1 | . | . | . | . | .
COc1ccc(-c2ccc(N)cn2)cn1 | . | . | . | . | .
O=C(C1=C[C@H](c2ccc(C(F)(F)F)cc2)C[C@H](OCCCCO)O1)N1CCN(Cc2ccc3c(c2)OCO3)CC1 | . | . | . | . | 28.8
COc1ccccc1OCCn1cc(C#N)c2ccccc21 | . | . | . | . | .
CCCSc1nc2c(cnn2-c2ccccc2)c(=O)n1N | . | . | . | . | .
O=C(NNc1c2ccccc2nc2ccccc12)c1ccccc1O | . | 108 | . | . | .
O=C(COc1ccc(-c2nnco2)cc1)N1CCOCC1 | 15 | . | . | . | .
C[C@@H]1CN([C@H](C)CO)C(=O)CCCn2cc(nn2)CO[C@H]1CN(C)S(=O)(=O)c1ccccc1C#N | . | . | . | . | .
COC(=O)C1=C(C)N(Cc2cccc(C(F)(F)F)c2)C(=NCc2ccc(OC)cc2)NC1c1cccc(C(F)(F)F)c1 (configuration not stated) | / | / | . | . | /
CC1(C(=O)NS(=O)(=O)C2CC2)CCN(C(=O)c2ccccc2F)C1 (configuration not stated) | / | . | . | . | .
Cc1cccc(C(CC(=O)NCc2ccco2)c2ccccc2)c1O (configuration not stated) | . | . | . | . | .
Cc1cc(=O)[nH]c(Nc2ccc(Cl)cc2)n1 | . | . | . | . | 22
CCOC(=O)C1(CCOc2ccccc2)CCN(Cc2ccc(NC(C)=O)cc2)CC1 | . | . | . | . | .
Cc1ccc(Sc2ncccc2C(=O)NCC(c2ccc(F)cc2)N2CCOCC2)cc1C (configuration not stated) | . | . | . | . | .
COc1ccc(-c2cnc3c(NC(C)=O)cc(-c4cccc(C(=O)NCCN(C)C)c4)cn23)cc1OC | / | . | . | . | .
SMILES | V-ATPase pH | Exocytosis inh | ARFGAP1 inhibitor | ASAP1 inh | NRP1-CendR mod
O=C(NCCc1ccccc1Cl)[C@@H]1CCCN1C(=O)[C@@H](NS(=O)(=O)c1ccc(F)cc1F)c1ccccc1 | / | / | . | . | /
CCCN(C(=O)CSCc1ccc(Cl)cc1)c1c(N)n(Cc2ccccc2)c(=O)[nH]c1=O | . | . | . | . | 27
COc1cc2cc(C(=O)N/N=C/c3ccc(F)cc3)[nH]c2cc1OC | . | . | . | . | .
COc1cc(C(C)=O)ccc1OCC(=O)Nc1cc(C)on1 | . | . | . | . | .
CCNC(=O)C1CCCN(C(=O)c2cccc(C#N)c2)CC1 (configuration not stated) | / | . | . | . | .
CC(C)C[C@H]1COCCS(=O)(=O)N1Cc1ccccc1F | . | . | . | . | 25.3
COc1ccc(CNC(=O)CN2C(=O)CSc3ccc(S(=O)(=O)N4CCOCC4)cc32)cc1 | . | . | . | . | 33
COc1ccc(/C=C/C(=O)N(C)Cc2cccs2)cc1S(=O)(=O)N1CCOCC1 | . | . | . | . | 35
O=S1(=O)CCOC[C@H](Cc2ccccc2)N1Cc1ccc(Cl)cc1 | . | . | . | . | 29.2
Cc1ccsc1/C=C/C1=Cc2c(sc(NC(=O)CSc3n[nH]c(N)n3)c2C#N)C(C)(C)C1 | . | 101 | . | . | .

Screens from PubChem BioAssay.
